We go through three compounds from publication PMC6039304 (International Journal for Parasitology: Drugs and Drug …, 2018).

The subject of data set [1] is L. infantum promastigotes. Description: ROS production in promastigotes. It is filed as cell-based, Leishmania infantum. The following applies: compounds at IC50; 1 h, 3 h, 6 h.
Data set [2] deals with L. infantum promastigotes. Description: antileishmanial activity in promastigote cultures. It is filed as cell-based, Leishmania infantum. The following applies: 24 h, read-out: Promastigotes IC50. The procedure, abridged:
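The L. infantum field strain came from an infected dog spleen and was grown at 26 °C in RPMI with 10% heat-inactivated FBS and 2% penicillin/streptomycin. Promastigotes at 10^6/ml were incubated with serial dilutions of test compound for 24 h at 26 °C. Cells were then resuspended in PBS, stained with 12 μM propidium iodide and analysed by flow cytometry. IC50 is the concentration killing 50% of parasites.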

For data set [3], the system named is L. infantum promastigotes. Description: mitochondrial membrane polarization in promastigotes. The following applies: for ΔΨm dissipation: at 6 h, relative to control, compound alone. It is filed as cell-based, Leishmania infantum. Summed up: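 Promastigotes (5 × 10^5/ml) were treated with test compounds or combinations at their IC50 values for 1, 3 or 6 h, then stained with 0.1 μM MitoTracker Red CMXRos for 30 min. Flow cytometry (488 nm laser, ≥10^4 cells, debris and autofluorescence excluded) scored the % of cells fluorescing above 10^2 (log scale) at 630 nm, relative to untreated control. Data came from at least 3 experiments.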

Data set [4] has as its system L. infantum promastigotes. Description: viability of promastigotes at early stages of treatment. It is filed as cell-based, Leishmania infantum. As to conditions: 6 h, compound at IC50. Summed up:
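Promastigotes (5 × 10^5/ml) were incubated 6 h with test compounds or combinations at their IC50 values. Propidium iodide was added at 12 μM and samples were run immediately by flow cytometry (≥10^4 cells). The value is % PI-stained promastigotes relative to control, mean ± SEM of at least 3 experiments.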

Data set [5] relates to L. infantum promastigotes. Nature of the data set: morphological changes in promastigotes. It counts as cell-based, Leishmania infantum. As to conditions: 6 h, 26 °C, at IC50; scanning electron microscopy.
The test system of data set [6] is human RBCs. Nature of the data set: hemolytic potential on red blood cells. It is filed as cell-based. The following applies: for Hemolysis HC50 / HC50 fold higher than that of HePC: human RBCs; for Hemolysis HC50: 1 h, 37 °C, 50% of maximum hemolysis with water; for % hemolysis: at 100 μM of each compound. Summed up: (§1)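 EDTA-anticoagulated blood from healthy volunteers was spun at 900 g for 10 min and the red cells washed three times in PBS. Cells were mixed 1:1 (v/v) with serial dilutions of test compound prepared in PBS, incubated 1 h at 37 °C, and centrifuged. Supernatant absorbance was read at 550 nm, with water-lysed cells as 100% hemolysis. HC50 was derived as for IC50. Combinations used the alkylphosphocholine at 15 or 25 μM plus peptaibol at 5 or 2 μM.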

Data set [7] can be described thus: hemolytic potential on red blood cells. It counts as cell-based, human. As to conditions: human, red blood cells from EDTA-preserved peripheral blood. The procedure, abridged:
as §1

Data set [8] is described as follows: cytotoxicity in THP-1 monocytes. It counts as cell-based, human. The following applies: human, THP-1 monocytes. The procedure, abridged:
(§2)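 THP-1 monocytes, maintained at 37 °C and 5% CO2 in RPMI with FBS and antibiotics, were seeded at 10^6/ml. They were incubated 24 h with serial dilutions of test compounds or combinations, resuspended in PBS, stained with 12 μM propidium iodide and counted by flow cytometry. CC50 is the concentration giving 50% of maximum cytotoxicity. Single-point combination tests used the alkylphosphocholine at 15 or 25 μM with peptaibol at 5 or 2 μM.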

Data set [9] relates to THP-1 monocytes. Description: cytotoxicity in THP-1 monocytes. As to conditions: for CC50: read-out: Cytotoxicity CC50, THP-1 monocytes. It is filed as cell-based, human. Summed up:
as §2

Data set [10] concerns intracellular L.infantum. It counts as cell-based, Leishmania infantum. The following applies: for IC50: read-out: Intracellular amastigotes IC50. Summed up: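 THP-1 cells were differentiated with 1 μM retinoic acid for 72 h, then infected overnight at 1:4 cell:parasite. Infected cells were purified on Histopaque 1077 (1300g, 20 min) and exposed 24 h (37 °C, 5% CO2) to serial dilutions. Infection was scored by counting % infected cells in Giemsa-stained cytospins. For combinations, peptaibol was held at 5 or 2 μM while alkylphosphocholine was varied (15–0.2 or 25–0.2 μM). CI came from linear isoboles; SI = CC50/intracellular IC50.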

For data set [11] the following is noted: in humans; cited from earlier work.
Data set [12] has as its system trypanosomiasis. The following applies: mouse model; ref Kumar et al., 1991; cited from earlier work.
Where [13] appears, read: single compound, intracellular amastigote in THP-1 monocytes, 24 h.

Read-outs that look alike come from different tables or passages of the source.

One may read the IC50 as the concentration at which inhibition is half-maximal. The CC50 is the concentration giving 50% cytotoxicity. Usually half-life stands for how long it takes for the measured level to halve. As for `CCCCCCCCCCCCCCCCOP(=O)([O-])OCC[N+](C)(C)C` [HePC, hexadecylphosphocholine, reference compound], the “ROS production in promastigotes” value in data set [1] was “low levels of ROS”. For the same compound, the IC50 came out at 8.2 ± 0.7 µM in [2] (Leishmania infantum) and 1.8 ± 0.5 µM in data set [10] (Leishmania infantum, THP-1, 24 h). Also, the “mitochondrial transmembrane potential (MitoTracker retention)” value in data set [3] (compounds at IC50, 1 h, 3 h, 6 h) is recorded as “significantly induce accumulation of MitoTracker above the control levels”. The PI-stained promastigotes in data set [4] worked out at 5.5%. In addition, the “morphological alterations of promastigotes” value in data set [5] was “did not seem to affect noticeably the morphology”. Also, the “Hemolysis HC50” value in data set [6] was 38.3 ± 2.8 µM. In [7], this compound registered a hemolysis at 1 h, 100 µM of 96.1%. In [8], this compound registered a CC50 at 24 h of 28.6 ± 2.5 µM. Moreover, the “% PI-stained THP-1 cells” value in data set [9] (15 μM HePC or 25 μM TC52, alone or combined with 5 μM AAM or 2 μM SZ, 24 h) came out at 27.6%. Also, the “Selectivity Index (SI), CC50/IC50 against the intracellular form” value in [10] (THP-1 CC50 / intracellular amastigote IC50) is 15.8. In addition, the half-life in [11] was 100 to 200 h.
With antiamoebin [AAM], in data set [12], the trypanocidal activity result is on record as “exhibits trypanocidal activity”. In [1], the “ROS production in promastigotes” value was “moderate levels of ROS”. In addition, the IC50 in data set [2] (26 °C) worked out at 8.7 ± 0.1 µM. The ΔΨm dissipation in data set [3] is listed as 75%. In [5], the “morphological alterations of promastigotes” value is “caused damage to the plasma membrane and altered flagellar morphology”. Further, in [6], the “% hemolysis” value is listed as 52.9%, the “HC50 fold higher than that of HePC” value is 2.5 fold and the “Hemolysis HC50” value worked out at 94.6 ± 2.6 µM. In data set [9] (THP-1 CC50 ratio), the “fold less cytotoxic than HePC” value is given as 1.4 fold and the “fold less cytotoxic than SZ” value is given as “about 1.8 fold”. Also, in data set [9] (24 h), the CC50 stood at 40.3 ± 3.2 µM. In addition, the IC50 in [10] (setting [13]) is 7.5 ± 0.2 µM.
Regarding suzukacillin A [SZ], the “ROS production in promastigotes” value in data set [1] is listed as “moderate levels of ROS”. Moreover, in [2] (26 °C), the IC50 is 8.2 ± 0.1 µM. The ΔΨm dissipation in data set [3] is reported as 30%. In data set [6], the “% hemolysis” value was 96.6%, the “HC50 fold higher than that of HePC” value was found to be 1.7 fold and the “Hemolysis HC50” value turned out to be 66.9 ± 2.2 µM. For the same compound, the CC50 in data set [9] (24 h) worked out at 22.5 ± 3.2 µM. The IC50 in [10] (setting [13]) amounted to 7.6 ± 1.2 µM.
